For data set [1], the system named is Striatum. Nature of the data set: Ratio of drug level from ipsilateral to contralateral in Wistar rat administered as iv measured after 60 mins of postinjection by MicroPET imaging analysis. In kind it is ADME, organism-based. Particulars: in vivo, 1 h. The procedure, abridged:
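Anesthetized Wistar rats lesioned by AMPA injection into the right striatum 7 days earlier received the [18F] tracer i.v. for microPET. The ratio is bound tracer in the lesion divided by bound tracer in the contralateral side at 60 min post-injection.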

Data set [2] relates to Striatum. Briefly: Drug uptake in iv dosed AMPA lesioned Wistar rat brain striatum measured after 60 mins by MicroPET imaging analysis. Particulars: in vivo, 1 h. The format is ADME, organism-based. The essentials: (§1)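 MicroPET on anesthetized Wistar rats 7 days after AMPA injection into the right striatum. The [18F]-labelled tracer was given i.v.; uptake is expressed as percent injected dose per mL (% ID/mL) in the lesioned striatum or the contralateral area at 60 min.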

Data set [3] concerns Striatum. Briefly: Drug uptake in iv dosed AMPA lesioned Wistar rat brain contralateral side of striatum measured after 60 mins by MicroPET imaging analysis. Conditions: in vivo, 1 h. In kind it is ADME, organism-based. The essentials: as §1
The test system of data set [4] is Liver microsome. Briefly: Drug metabolism in rat liver microsomes assessed as retention time of deethylated M1 metabolite formation after 30 mins by LC-MS/MS analysis. In kind it is ADME. Particulars: 0.5 h. The procedure, abridged:
(§2)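 Rat liver microsomes, 30 min incubation; metabolites detected by LC-MS and MS-MS. Chromatography: C18 column (2.1 x 150 mm, 5 µm), water/acetonitrile each with 0.05% formic acid, gradient 60:40 to 20:80 over 20 min, 200 µL/min; UV detection at 275 nm; retention times recorded.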

Data set [5] concerns Liver microsome. Nature of the data set: Drug metabolism in rat liver microsomes assessed as retention time of compound after 30 mins by LC-MS/MS analysis. The format is ADME. Particulars: 0.5 h. The procedure, abridged:
as §2

Data set [6] relates to Liver microsome. Nature of the data set: Drug metabolism in rat liver microsomes assessed as retention time of hydroxylated M2 metabolite formation after 30 mins by LC-MS/MS analysis. Particulars: 0.5 h. In kind it is ADME. The procedure, abridged:
as §2

The nature of data set [7]: Octanol-buffer partition coefficient, log D of the compound at pH 7.4 by HPLC method. The format is physicochemical. The procedure, abridged:
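The HPLC retention time was converted to logD7.4 by calibration against known logD values of similar compounds. C18 column (4.6 x 20 mm, 3.5 µm); A: 5 mM MOPS/(CH3)4NOH pH 7.4; B: 5% MOPS/(CH3)4NOH (100 mM, pH 7.4) in 95% acetonitrile; gradient 98:2 to 0:100; 1.2 mL/min; 25 °C; detection at 254 nm.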

A short description of data set [8]: Displacement of [3H]flunitrazepam from CBR in rat cerebral cortex membrane homogenates. In kind it is cell membranes. The essentials: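 Central benzodiazepine receptor counter-screen: competition against [3H]flunitrazepam (Kd = 2.1 nM, used at 0.4 nM) on rat cerebral cortex membrane homogenates; Ki values derived.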
The target in another data set is Translocator protein (Rattus norvegicus, UniProt P16257). Nature of the data set: Displacement of [3H]PK11195 from TSPO in rat heart membrane homogenates. The format is cell membranes.
Data set [9] relates to Liver microsome. Briefly: Drug metabolism in rat liver microsomes assessed as retention time of hydroxylated M3 metabolite formation after 30 mins by LC-MS/MS analysis. Particulars: 0.5 h. In kind it is ADME. The procedure, abridged:
as §2

Data set [10] concerns Liver microsome. Nature of the data set: Drug metabolism in rat liver microsomes assessed as retention time of dihydroxylated M4 metabolite formation after 30 mins by LC-MS/MS analysis. In kind it is ADME. Conditions: 0.5 h. The essentials:
as §2

Chain of Translocator protein (P16257 whole entry, looked up): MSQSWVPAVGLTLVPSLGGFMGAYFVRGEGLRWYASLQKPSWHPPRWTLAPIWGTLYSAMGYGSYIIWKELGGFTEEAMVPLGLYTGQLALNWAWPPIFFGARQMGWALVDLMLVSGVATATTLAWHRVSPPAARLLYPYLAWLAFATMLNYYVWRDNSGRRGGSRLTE

As for `CCC(C)N([11CH3])C(=O)c1cc2ccccc2c(-c2ccccc2Cl)n1` (stereo not drawn), the Ratio in the data set on Striatum [1] turned out to be 1.65.
As for `CCN(CC)C(=O)Cc1c(-c2ccc(C#CCCC[18F])cc2)nn2c(C)cc(C)nc12`, the results for the Drug uptake with Striatum [2] and in the data set on Striatum [3] were 0.24 %ID/ml and 0.05 %ID/ml, respectively. Besides, the Ratio in the data set with Striatum [1] is 4.62.
Consider `CCN(CC)C(=O)Cc1c(-c2ccc(C#CCF)cc2)nn2c(C)cc(C)nc12`, for which the Retention_time came to 11.41 min in the data set with Liver microsome [4], 15.66 min with Liver microsome [5] and 11 min in the data set on Liver microsome [6]. In data set [7], this molecule had a pH-dependent lipophilicity (logD) of 3.61. Further, the Ki is over 1000 nM in [8] and 0.54 nM on Translocator protein.
For the molecule `CCN(CC)C(=O)Cc1c(-c2ccc(C#CCCF)cc2)nn2c(C)cc(C)nc12`, the Retention_time in the data set with Liver microsome [9] was determined as 10.01 min; in the data set with Liver microsome [4], 11.68 min; in the data set on Liver microsome [10], 5.89 min; in the data set on Liver microsome [5] it was 15.81 min; in the data set with Liver microsome [6], 11.19 min. In [7], this molecule registered a logD of 3.67. In addition, the Ki was over 1000 nM in data set [8] and 0.74 nM on Translocator protein.
Consider `CCN(CC)C(=O)Cc1c(-c2ccc(C#CCCCF)cc2)nn2c(C)cc(C)nc12`, for which the Retention_time with Liver microsome [9] is on record as 8.92 min; with Liver microsome [4] it was 12.08 min; in the data set on Liver microsome [10], 3.43 min; in the data set with Liver microsome [5], 17.05 min; with Liver microsome [6] it was 11.37 min. The same molecule displayed a logD in [7] of 4.06. Besides, the Ki was over 1000 nM in [8] and 0.35 nM at Translocator protein.
As to `CCN(CC)C(=O)Cc1c(-c2ccc(C#CCCCCF)cc2)nn2c(C)cc(C)nc12`, the Retention_time in the data set on Liver microsome [9] came to 10.01 min; in the data set with Liver microsome [4] it was 11.68 min; in the data set on Liver microsome [10] it was 5.89 min; with Liver microsome [5], 15.81 min; with Liver microsome [6], 11.19 min. Moreover, in data set [7], the log distribution coefficient (logD) was 4.35. Also, the figures for the Ki (in data set [8]; at Translocator protein) were over 1000 nM and 0.79 nM, respectively.
Turning to `CCN(CC)C(=O)Cc1c(-c2ccc(OCC[18F])cc2)nn2c(C)cc(C)nc12` [DPA-714 F-18], the values for the Drug uptake in the data set with Striatum [2] and in the data set with Striatum [3] were 0.3 %ID/ml and 0.08 %ID/ml, respectively.
On to `CCN(CC)C(=O)Cc1c(-c2ccc(OCCF)cc2)nn2c(C)cc(C)nc12` [DPA-714], for which the logD in [7] was 2.89. Moreover, the Ki in data set [8] is over 1000 nM.

These data come from ChEMBL document CHEMBL3124750 (Bioorg Med Chem Lett, 2014).
